Experimental findings from paper PMC11247637 (ACS Medicinal Chemistry Letters, 2024) are described below.

As usually defined, the IC50 is the concentration that gives 50% inhibition.

Data set [1] concerns the target T1, MUS81-EME1 heterodimer (MUS81 residues 246-551; EME1 residues 246-570) (Homo sapiens, UniProt Q96NY9).
T1 sequence (Q96NY9 246-551): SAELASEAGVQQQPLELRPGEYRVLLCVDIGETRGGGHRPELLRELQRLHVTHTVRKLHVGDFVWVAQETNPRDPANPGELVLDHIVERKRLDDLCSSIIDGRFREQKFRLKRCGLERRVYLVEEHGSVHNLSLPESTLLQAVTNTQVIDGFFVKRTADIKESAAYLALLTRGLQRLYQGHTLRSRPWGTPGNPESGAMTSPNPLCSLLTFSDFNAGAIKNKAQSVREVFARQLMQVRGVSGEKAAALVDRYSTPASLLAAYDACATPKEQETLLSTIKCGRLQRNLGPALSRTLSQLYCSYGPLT
T1 sequence (Q96AY2 246-570 partner limits assumed): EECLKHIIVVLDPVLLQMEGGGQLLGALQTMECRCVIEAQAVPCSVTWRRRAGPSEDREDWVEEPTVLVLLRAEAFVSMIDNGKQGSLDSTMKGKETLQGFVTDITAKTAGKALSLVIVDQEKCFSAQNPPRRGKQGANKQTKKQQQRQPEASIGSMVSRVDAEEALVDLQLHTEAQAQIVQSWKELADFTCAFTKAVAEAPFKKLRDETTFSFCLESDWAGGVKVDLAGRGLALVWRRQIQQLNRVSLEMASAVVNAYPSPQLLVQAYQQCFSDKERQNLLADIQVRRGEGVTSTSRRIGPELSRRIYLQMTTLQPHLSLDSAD
The experiment in a line: Surface plasmon resonance. It is filed as binding. Conditions: SPR affinity; for increase in affinity: compared with 5. The method, boiled down: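 Kd values for binding to MUS81-EME1 were measured by SPR. Affinities are the geometric mean with geometric standard deviation of at least three determinations.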
For orientation: SPR reads the build-up and loss of mass on a sensor chip optically.

In the next data set the target is T2, Full length MUS81-EME1 (Homo sapiens, UniProt Q96NY9).
T2 sequence (Q96NY9 1-551): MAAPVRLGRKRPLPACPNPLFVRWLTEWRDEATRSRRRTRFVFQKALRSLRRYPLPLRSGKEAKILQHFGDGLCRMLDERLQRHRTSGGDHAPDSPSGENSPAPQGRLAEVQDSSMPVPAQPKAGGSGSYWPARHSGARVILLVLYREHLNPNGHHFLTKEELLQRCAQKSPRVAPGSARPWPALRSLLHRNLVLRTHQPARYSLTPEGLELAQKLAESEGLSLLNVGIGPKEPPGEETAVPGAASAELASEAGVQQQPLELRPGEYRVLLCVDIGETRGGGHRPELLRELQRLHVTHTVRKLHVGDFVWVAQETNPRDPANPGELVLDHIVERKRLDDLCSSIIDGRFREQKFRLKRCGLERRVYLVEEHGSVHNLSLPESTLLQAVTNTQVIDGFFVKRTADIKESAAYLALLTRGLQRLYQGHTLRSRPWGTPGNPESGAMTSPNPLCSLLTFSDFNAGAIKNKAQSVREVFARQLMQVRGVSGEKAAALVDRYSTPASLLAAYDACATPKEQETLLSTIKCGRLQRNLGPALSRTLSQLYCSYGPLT
T2 sequence (Q96AY2 1-570 partner): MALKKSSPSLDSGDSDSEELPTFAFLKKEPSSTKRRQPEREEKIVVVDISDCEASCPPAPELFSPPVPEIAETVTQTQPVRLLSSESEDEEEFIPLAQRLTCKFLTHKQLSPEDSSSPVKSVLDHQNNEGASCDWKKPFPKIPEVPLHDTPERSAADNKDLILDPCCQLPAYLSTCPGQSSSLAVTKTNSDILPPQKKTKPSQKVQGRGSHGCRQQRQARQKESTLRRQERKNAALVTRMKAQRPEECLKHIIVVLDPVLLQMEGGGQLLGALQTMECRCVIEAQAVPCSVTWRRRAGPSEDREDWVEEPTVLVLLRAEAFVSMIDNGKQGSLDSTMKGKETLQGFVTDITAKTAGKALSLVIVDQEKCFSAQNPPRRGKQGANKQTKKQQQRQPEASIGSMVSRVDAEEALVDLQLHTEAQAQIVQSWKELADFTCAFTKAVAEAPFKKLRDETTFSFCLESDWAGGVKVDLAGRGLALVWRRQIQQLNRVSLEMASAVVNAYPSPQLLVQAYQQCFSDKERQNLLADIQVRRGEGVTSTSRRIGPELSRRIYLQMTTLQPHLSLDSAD
The experiment in a line: MUS81-EME1 biochemical enzyme-inhibition assay. Conditions: for improvement in biochemical activity (IC50): compared with pyrimidinone 15; for improvement in biochemical activity: compared to 18. The method, boiled down: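 LE was calculated as 1.37 × pIC50/HAC and LLE as pIC50 − LogD. LogD was measured by shake-flask partition between octanol and water at pH 7.4. IC50 values are the geometric mean ± SEM of at least three determinations.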

The nature of data set [2]: Metabolic stability in rat hepatocytes. It is filed as in vitro ADME. In outline:
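Intrinsic clearance was measured in rat hepatocyte incubations and expressed as μL/min/1 × 10^6 cells.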

In data set [3] the target is safety panel of 22 common off-targets, comprising enzymes, receptors and ion channels (e.g., COX2, PDEs, INSR, GABA, NMDA, CaV-L). The experiment in a line: Eurofins SafetyScreen panel of 22 common off-targets. It is filed as biochemical. The note with it: read-out: IC50 against safety panel off-targets.

Some results are limits rather than exact numbers.

Regarding `O=C(O)c1nc(-c2ccccc2)nc(O)c1O` [Compound 5], the increase in potency in data set [1] (compared with methyl ester 1) is listed as about 20 fold.
Compound `Cc1nc(C(=O)O)c(O)c(=O)[nH]1` [Compound 6] came in with a drop in potency in data set [1] (compared with acid 5) of about 20 fold.
On to `O=C(O)c1nc(-c2ccc(Cl)cc2)nc(O)c1O` [Compound 10], for which, in data set [1], the increase in affinity is on record as about 2 fold.
As for `O=C(O)c1nc(-c2ccc(Br)cc2)nc(O)c1O` [Compound 11], the increase in affinity in data set [1] was about 2 fold.
`O=C(O)c1nc(-c2ccc3ccccc3c2)[nH]c(=O)c1O` [Compound 12] came in with an increase in affinity in data set [1] of about 2 fold.
For `O=C(O)c1nc(-c2ccc(N3CCNCC3)cc2)[nH]c(=O)c1O` [Compound 17], at Full length MUS81-EME1, the “improvement in biochemical activity (IC50)” value is on record as about 2 fold.
As to `O=C(O)c1cn(-c2ccc(-c3ccccc3)cc2)cc(O)c1=O` [Compound 18], at Full length MUS81-EME1, the “improvement in biochemical activity (IC50)” value is listed as “approximately 3 fold”.
As for `O=C(O)c1cn(-c2ccc(-c3ccc(C(=O)N4CCNCC4)cc3)cc2)cc(O)c1=O` [Compound 23], the “improvement in biochemical activity” value at Full length MUS81-EME1 is listed as “approximately 2 fold”. The “rHep Clint” value in data set [2] amounted to 11 μL/min/1 × 10^6 cells.
Consider `N#Cc1cc(-c2ccc(C(=O)N3CCNCC3)cc2)ccc1-n1cc(O)c(=O)c(C(=O)O)c1` [Compound 24], for which the IC50 in data set [3] was over 100 µM. Besides, at Full length MUS81-EME1, the “improvement in biochemical activity” value is “approximately 2 fold”. In addition, the “rHep Clint” value in data set [2] is 10 μL/min/1 × 10^6 cells.
